Bioassay records as filed in PubChem BioAssay.
Rows were chosen to be rich in hits. Some 3.7% of all compounds tested hit in one or more screens of this group.
KCNK9 inh: KCNK9 potassium channel inhibitors, primary screen, HEK293 cells, thallium flux. Potassium channel subfamily K member 9 (Homo sapiens), Q9NPC2. FluxOR thallium flux fluorescence; stronger effect = lower value. B-score at 10 µM. 310,000 compounds, 1.2% hits;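 active = ratio B-score over 3 SD below the library mean, with starting fluorescence within 5 SD of its mean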;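 note: negative B-score means less thallium flux so channel inhibition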
hERG rescue: hERG rescue from dofetilide block, primary screen, cell-based, CHO-hERG, FluxOR thallium flux, dofetilide IC70 | Voltage-gated inwardly rectifying potassium channel KCNH2 (Homo sapiens), Q12809 | dofetilide IC70 present | activation (rescue from dofetilide block), less the hit threshold, % at 10 µM | 310,000 compounds, 0.51% hits;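 active = activation above the mean of controls blocked by dofetilide plus 5 SD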;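 note: thallium influx through hERG after potassium depolarization seen as dye fluorescence rise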
Target sequence (Q12809 whole entry, looked up): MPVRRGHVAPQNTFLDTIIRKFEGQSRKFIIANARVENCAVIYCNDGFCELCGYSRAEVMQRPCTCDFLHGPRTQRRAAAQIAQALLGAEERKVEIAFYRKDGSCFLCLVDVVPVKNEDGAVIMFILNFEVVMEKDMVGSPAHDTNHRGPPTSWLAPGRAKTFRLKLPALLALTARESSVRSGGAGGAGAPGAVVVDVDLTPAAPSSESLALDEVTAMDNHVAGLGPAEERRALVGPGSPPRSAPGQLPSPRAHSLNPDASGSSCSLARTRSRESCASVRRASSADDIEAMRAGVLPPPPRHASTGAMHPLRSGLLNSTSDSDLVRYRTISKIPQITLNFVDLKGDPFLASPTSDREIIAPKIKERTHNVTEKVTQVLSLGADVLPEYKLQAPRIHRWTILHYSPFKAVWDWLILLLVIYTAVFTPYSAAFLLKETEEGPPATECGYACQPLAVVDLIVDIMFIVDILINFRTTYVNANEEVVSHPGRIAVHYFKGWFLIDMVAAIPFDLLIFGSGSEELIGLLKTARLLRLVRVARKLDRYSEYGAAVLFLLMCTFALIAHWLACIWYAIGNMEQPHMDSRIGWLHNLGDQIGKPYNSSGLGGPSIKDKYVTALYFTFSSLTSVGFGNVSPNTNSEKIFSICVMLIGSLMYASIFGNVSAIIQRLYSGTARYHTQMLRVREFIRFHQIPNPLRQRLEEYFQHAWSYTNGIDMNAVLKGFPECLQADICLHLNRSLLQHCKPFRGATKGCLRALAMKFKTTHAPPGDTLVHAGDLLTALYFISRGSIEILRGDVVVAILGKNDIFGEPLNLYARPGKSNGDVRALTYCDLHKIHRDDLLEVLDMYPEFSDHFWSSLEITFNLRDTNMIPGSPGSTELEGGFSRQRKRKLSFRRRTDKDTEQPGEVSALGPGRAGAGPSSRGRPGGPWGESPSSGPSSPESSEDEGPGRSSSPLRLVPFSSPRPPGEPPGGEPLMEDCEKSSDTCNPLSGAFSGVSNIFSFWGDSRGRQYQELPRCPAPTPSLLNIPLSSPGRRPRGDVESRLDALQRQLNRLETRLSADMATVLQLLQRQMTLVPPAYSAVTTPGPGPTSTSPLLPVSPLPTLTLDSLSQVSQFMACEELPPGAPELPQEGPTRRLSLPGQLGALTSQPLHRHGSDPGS
KCNQ1 pot: potentiators or activators of KCNQ1 channel, primary screen, cell-based, thallium flux, high-throughput | B-score at 10 µM | Potassium voltage-gated channel subfamily KQT member 1 (Homo sapiens), P51787 | AID 2648, 2010 | 310,000 compounds, 0.35% hits | CHO-K1 KCNQ1, thallium flux FluxOR fluorescence; stronger effect = higher value;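 active = fluorescence ratio B-score, a plate-corrected score, at least three library SD, with initial intensity B-score within 5 SD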
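Medium – assay buffer, equal DMSO in all wells · Material – CHO-K1 cell line with stable KCNQ1 potassium channel expression · Signal – kinetic FluxOR thallium fluorescence, 10-s 1-Hz baseline, 110-s post-stimulus read · Compound – single concentration per compound, DMSO matched to controls · Schedule – 37 °C overnight plating, 90-min dark dye load, 20-min compound pretreatment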
KCNQ1 block: inhibitors of human KCNQ1 channel, primary screen, cell-based, thallium flux, high-throughput; Potassium voltage-gated channel subfamily KQT member 1 (Homo sapiens), P51787; CHO-K1 KCNQ1, FluxOR thallium flux fluorescence; stronger effect = higher value; B-score at 10 µM; 310,000 compounds, 1.3% hits; AID 2642, 2010;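 active = compounds whose thallium flux B-score, printed positive for inhibition, exceeds three library SD while starting fluorescence stays within three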;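 note: channel opened by potassium depolarization with thallium stimulus after 20 min compound exposure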
KCNK3 block: human KCNK3 channel inhibitors, primary screen, CHO cells, FluxOR thallium flux, B-score; Potassium channel subfamily K member 3 (Homo sapiens), O14649; FluxOR fluorescence; stronger effect = lower value; B-score at 10 µM; 340,000 compounds, 0.84% hits; AID 602410, 2012;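 active = B-score under library mean minus 4 SD, starting fluorescence ratio at most library mean plus 5 SD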;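 note: more negative B-score means stronger inhibition of thallium flux through KCNK3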
Kir21 inh: inhibitors of mouse Kir2.1 inward-rectifier potassium channel; B-score at 10 µM; 310,000 compounds, 0.85% hits; AID 1672, 2009; HEK293-Kir2.1, FluxOR thallium flux fluorescence; stronger effect = lower value; Inward rectifier potassium channel 2 (Mus musculus), P35561;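 active = fluorescence ratio B-score at or below minus 3 SD of library scores, with starting-brightness B-score within 2 SD, cut at about -4.2 in these data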;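 note: channel flux triggered by added potassium and thallium sulfate stimulus; B-score of peak minus minimum fluorescence over baseline after thallium stimulus; more negative B-score means stronger Kir2.1 block with less thallium influx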
Hits are given with their value.

O=[N+]([O-])c1cc(Cl)cc(/C=N/Nc2nc3ccccc3s2)c1O was read as KCNK9 inh inactive, hERG rescue inactive, KCNQ1 pot inactive, KCNQ1 block 6, KCNK3 block inactive and Kir21 inh inactive.
`CC(C)(C)c1ccc(C(=O)NCCC(=O)N2CCCC2)cc1` gave KCNK9 inh inactive, hERG rescue inactive, KCNQ1 pot inactive, KCNQ1 block inactive, KCNK3 block inactive and Kir21 inh inactive.
Screening CN(C)CC(CCC(CN(C)C)C(=O)c1ccccc1)C(=O)c1ccccc1 (stereo unspecified) returned KCNK9 inh inactive, hERG rescue inactive, KCNQ1 pot 20, KCNQ1 block inactive, KCNK3 block inactive and Kir21 inh inactive.
C/C(=N\NC(=O)c1cc2c(s1)CCC(C)C2)c1ccncc1 (stereo unspecified) was read as KCNK9 inh inactive, hERG rescue inactive, KCNQ1 pot inactive, KCNQ1 block inactive, KCNK3 block inactive and Kir21 inh inactive.
Screening Cc1ccc2[nH]c(=O)c(CN(Cc3ccccc3)C(=S)NCCCN(C)C)cc2c1 returned KCNK9 inh inactive, hERG rescue inactive, KCNQ1 pot inactive, KCNQ1 block inactive, KCNK3 block inactive and Kir21 inh -4.65.
For CCC(NC(=S)NC1CCCCC1)c1ccc(C(C)C)cc1 (stereo unspecified) the results were KCNK9 inh inactive, hERG rescue inactive, KCNQ1 pot inactive, KCNQ1 block 10, KCNK3 block inactive and Kir21 inh inactive.
Screening O=C(NC(=S)Nc1ccccc1N1CCCCC1)c1ccc(F)cc1Cl returned KCNK9 inh inactive, hERG rescue inactive, KCNQ1 pot 10, KCNQ1 block inactive, KCNK3 block inactive and Kir21 inh inactive.
For O=C(COC(=O)Cc1ccc(-c2ccccc2)cc1)NCc1ccccc1 the results were KCNK9 inh inactive, hERG rescue inactive, KCNQ1 pot inactive, KCNQ1 block inactive, KCNK3 block inactive and Kir21 inh inactive.
Screening CCC(C(=O)Nc1ccc2[nH]ncc2c1)c1ccccc1 (stereo unspecified) returned KCNK9 inh inactive, hERG rescue inactive, KCNQ1 pot inactive, KCNQ1 block inactive, KCNK3 block inactive and Kir21 inh inactive.
`COc1ccc(C(CCNCc2ccc(N(C)C)cc2)C(C)C)cc1` (stereo unspecified) gave KCNK9 inh inactive, hERG rescue inactive, KCNQ1 pot inactive, KCNQ1 block inactive, KCNK3 block inactive and Kir21 inh -5.
`O=C1Nc2ccccc2C1C(C[N+](=O)[O-])c1ccccn1` (stereo unspecified) gave KCNK9 inh inactive, hERG rescue inactive, KCNQ1 pot inactive, KCNQ1 block inactive, KCNK3 block inactive and Kir21 inh inactive.
For COc1ccc(C(=O)/C=C/C(=O)N(CC(=O)NC2CCCCC2)CC2CCCO2)c(O)c1 (stereo unspecified) the results were KCNK9 inh inactive, hERG rescue inactive, KCNQ1 pot inactive, KCNQ1 block inactive, KCNK3 block inactive and Kir21 inh -5.34.
N#Cc1cc2c(nc1SCc1ccccc1)CCCCC2 was read as KCNK9 inh inactive, hERG rescue inactive, KCNQ1 pot inactive, KCNQ1 block inactive, KCNK3 block inactive and Kir21 inh inactive.
For CC(C)N(C(=O)CSc1nc2ccccc2c(=O)[nH]1)C(C)C the results were KCNK9 inh inactive, hERG rescue inactive, KCNQ1 pot inactive, KCNQ1 block inactive, KCNK3 block inactive and Kir21 inh inactive.
Screening O=c1[nH]c2nc(Br)[nH]c(=O)c2[nH]1 returned KCNK3 block inactive.
For CN(C)c1ccc(NC(=O)Nc2cccc(Cl)c2)cc1 the results were KCNK9 inh inactive, hERG rescue inactive, KCNQ1 pot inactive, KCNQ1 block inactive, KCNK3 block inactive and Kir21 inh inactive.
Screening O=C(NC(=S)Nc1cc(Cl)ccc1N1CCOCC1)c1ccc(-c2cccc(Cl)c2)o1 returned KCNK9 inh inactive, hERG rescue inactive, KCNQ1 pot inactive, KCNQ1 block inactive, KCNK3 block inactive and Kir21 inh inactive.
COc1cc(OC)c(NC(=O)c2cc3ccccc3cc2O)cc1Cl was read as KCNK3 block -9.2.
Screening O=c1ccc(C(F)(F)F)cn1Cc1cc(=O)n2ccsc2n1 returned KCNK9 inh inactive, hERG rescue inactive, KCNQ1 pot inactive, KCNQ1 block inactive, KCNK3 block inactive and Kir21 inh inactive.
Cc1cccc(C(=O)Nc2ccc(C(=O)Nc3ccc(O)cc3)cc2)c1 was read as KCNK9 inh inactive, hERG rescue inactive, KCNQ1 pot inactive, KCNQ1 block inactive, KCNK3 block inactive and Kir21 inh inactive.
O=C(Cc1noc2ccccc12)NNC(=S)Nc1ccccc1 was read as KCNK9 inh inactive, hERG rescue 5.7, KCNQ1 pot inactive, KCNQ1 block inactive, KCNK3 block inactive and Kir21 inh inactive.
Screening Fc1ccc(-n2nnc(-c3cccnc3)n2)cc1 returned KCNK9 inh inactive, hERG rescue inactive, KCNQ1 pot inactive, KCNQ1 block inactive, KCNK3 block inactive and Kir21 inh inactive.
`COc1cc(NC(=S)NCCC(c2ccccc2)c2ccccc2)cc(OC)c1` gave KCNK9 inh inactive, hERG rescue inactive, KCNQ1 pot inactive, KCNQ1 block 6, KCNK3 block inactive and Kir21 inh inactive.
For Cc1cccc(CS(=O)(=O)c2ncc(Cl)c(C(=O)Nc3c(C)cccc3C)n2)c1 the results were KCNK9 inh -6.68, hERG rescue inactive, KCNQ1 pot inactive, KCNQ1 block inactive, KCNK3 block inactive and Kir21 inh -11.8.
Screening CCn1cc(CN2CCCC(CO)(Cc3ccc(F)cc3)C2)c2ccccc21 (stereo unspecified) returned KCNK9 inh inactive, hERG rescue inactive, KCNQ1 pot inactive, KCNQ1 block inactive, KCNK3 block inactive and Kir21 inh -5.2.
CS(=O)(=O)c1nc(-c2ccco2)cc(C(F)(F)F)n1 was read as KCNK9 inh inactive, hERG rescue inactive, KCNQ1 pot inactive, KCNQ1 block 7 and Kir21 inh inactive.
Screening CC(c1ccccc1)n1c(-c2cccs2)nc2c(c(=O)c3ccccc3n2C)c1=O (stereo unspecified) returned KCNK9 inh -8.1, hERG rescue inactive, KCNQ1 pot inactive, KCNQ1 block inactive, KCNK3 block inactive and Kir21 inh inactive.
For NC1=NC[C@H](Cc2ccc(O)cc2)N1CCCCC1CCCCC1 the results were KCNK9 inh inactive, hERG rescue inactive, KCNQ1 pot inactive, KCNQ1 block inactive, KCNK3 block inactive and Kir21 inh inactive.
For COc1cccc(-c2cc(C(=O)O)[nH]n2)c1 the results were KCNK9 inh inactive, hERG rescue inactive, KCNQ1 pot inactive, KCNQ1 block inactive, KCNK3 block inactive and Kir21 inh inactive.
